From ChEMBL document CHEMBL1255409, “In vitro activity of ceftaroline against 623 diverse strains of anaerobic bacteria” (2010)
In brackets after ≈: the same amount, converted by molar mass.

Columns and labels:
[1] = system: Bacteroides fragilis; assay: Antimicrobial activity against Bacteroides fragilis spp. under anaerobic conditions after 44 hrs by CLSI-M11-47 protocol based agar dilution method; format: functional
Outline: (§1)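 Reference agar dilution per CLSI M11-A7 with plates made on test day. Clinical isolates were stored at −70°C in 20% skim milk, subcultured twice, and 48-h cell paste was suspended in brucella broth to 0.5 McFarland. About 10^5 CFU/spot was applied with a Steers replicator. Plates were incubated 44 h at 37°C anaerobically. MIC was the lowest concentration giving complete inhibition or marked growth reduction versus the drug-free control.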

[2] = system: Prevotella buccae; assay: Antimicrobial activity against Prevotella buccae under anaerobic conditions after 44 hrs by CLSI-M11-47 protocol based agar dilution method; format: functional; settings: Segatella buccae
Outline: (§2)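 Clinical isolates were stored at −70°C in 20% skim milk and identified phenotypically or by partial 16S rRNA sequencing. Each strain was subcultured twice from frozen stock. Cell paste from 48-h cultures was suspended in brucella broth to a 0.5 McFarland standard. About 10^5 CFU per spot were applied by Steers replicator to agar dilution plates prepared on the day of testing. Plates were incubated 44 h at 37°C in an anaerobic chamber. MIC was taken as the lowest concentration giving complete inhibition or marked reduction of growth versus the drug-free control.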

[3] = system: Prevotella intermedia; assay: Antimicrobial activity against Prevotella intermedia under anaerobic conditions after 44 hrs by CLSI-M11-47 protocol based agar dilution method; format: functional; outline: as §2
[4] = system: Prevotella bergensis; assay: Antimicrobial activity against Prevotella bergensis under anaerobic conditions after 44 hrs by CLSI-M11-47 protocol based agar dilution method; format: functional; settings: Hallella bergensis; outline: as §2
[5] = system: Prevotella oris; assay: Antimicrobial activity against Prevotella oris under anaerobic conditions after 44 hrs by CLSI-M11-47 protocol based agar dilution method; format: functional; settings: Segatella oris; outline: as §2
[6] = system: Fusobacterium nucleatum; assay: Antimicrobial activity against Fusobacterium nucleatum under anaerobic conditions after 44 hrs by CLSI-M11-47 protocol based agar dilution method; format: functional; outline: as §2
[7] = system: Veillonella; assay: Antimicrobial activity against Veillonella spp. under anaerobic conditions after 44 hrs by CLSI-M11-47 protocol based agar dilution method; format: functional; outline: as §2
[8] = system: Finegoldia magna; assay: Antimicrobial activity against Finegoldia magna under anaerobic conditions after 44 hrs by CLSI-M11-47 protocol based agar dilution method; format: functional; outline: as §1
[9] = system: Anaerococcus murdochii; assay: Antimicrobial activity against Anaerococcus murdochii under anaerobic conditions after 44 hrs by CLSI-M11-47 protocol based agar dilution method; format: functional; outline: as §1
[10] = system: Anaerococcus vaginalis; assay: Antimicrobial activity against Anaerococcus vaginalis under anaerobic conditions after 44 hrs by CLSI-M11-47 protocol based agar dilution method; format: functional; outline: as §1
[11] = system: Anaerococcus; assay: Antimicrobial activity against Anaerococcus sp. under anaerobic conditions after 44 hrs by CLSI-M11-47 protocol based agar dilution method; format: functional; outline: as §1
[12] = system: Peptoniphilus lacrimalis; assay: Antimicrobial activity against Peptoniphilus lacrimalis under anaerobic conditions after 44 hrs by CLSI-M11-47 protocol based agar dilution method; format: functional; outline: as §2
[13] = system: Actinomyces israelii; assay: Antimicrobial activity against Actinomyces israelii under anaerobic conditions after 44 hrs by CLSI-M11-47 protocol based agar dilution method; format: functional; outline: as §1
[14] = system: Schaalia meyeri; assay: Antimicrobial activity against Actinomyces meyeri under anaerobic conditions after 44 hrs by CLSI-M11-47 protocol based agar dilution method; format: functional; outline: as §1
[15] = system: Actinomyces neuii subsp. anitratus; assay: Antimicrobial activity against Actinomyces neuii subsp. anitratus under anaerobic conditions after 44 hrs by CLSI-M11-47 protocol based agar dilution method; format: functional, Winkia neuii subsp. anitrata; settings: Winkia neuii; outline: as §1
[16] = system: Schaalia odontolytica; assay: Antimicrobial activity against Actinomyces odontolyticus under anaerobic conditions after 44 hrs by CLSI-M11-47 protocol based agar dilution method; format: functional; outline: as §1
[17] = system: Propionibacterium avidum; assay: Antimicrobial activity against Propionibacterium avidum under anaerobic conditions after 44 hrs by CLSI-M11-47 protocol based agar dilution method; format: functional; settings: Cutibacterium avidum; outline: as §2
[18] = system: Eggerthella lenta; assay: Antimicrobial activity against Eggerthella lenta under anaerobic conditions after 44 hrs by CLSI-M11-47 protocol based agar dilution method; format: functional; outline: as §1
[19] = system: Atopobium parvulum; assay: Antimicrobial activity against Atopobium parvulum under anaerobic conditions after 44 hrs by CLSI-M11-47 protocol based agar dilution method; format: functional; settings: Lancefieldella parvula; outline: as §1
[20] = system: Eubacterium contortum; assay: Antimicrobial activity against Eubacterium contortum under anaerobic conditions after 44 hrs by CLSI-M11-47 protocol based agar dilution method; format: functional; settings: Faecalicatena contorta; outline: as §1
[21] = system: Eubacterium cylindroides; assay: Antimicrobial activity against Eubacterium cylindroides under anaerobic conditions after 44 hrs by CLSI-M11-47 protocol based agar dilution method; format: functional; settings: Faecalitalea cylindroides; outline: as §1
[22] = system: Eubacterium saburreum; assay: Antimicrobial activity against Eubacterium saburreum under anaerobic conditions after 44 hrs by CLSI-M11-47 protocol based agar dilution method; format: functional; settings: Lachnoanaerobaculum saburreum; outline: as §1
[23] = system: Mogibacterium timidum; assay: Antimicrobial activity against Mogibacterium timidum under anaerobic conditions after 44 hrs by CLSI-M11-47 protocol based agar dilution method; format: functional; outline: as §2
[24] = system: Slackia exigua; assay: Antimicrobial activity against Slackia exigua under anaerobic conditions after 44 hrs by CLSI-M11-47 protocol based agar dilution method; format: functional; outline: as §2
[25] = system: Thomasclavelia ramosa; assay: Antimicrobial activity against Clostridium ramosum under anaerobic conditions after 44 hrs by CLSI-M11-47 protocol based agar dilution method; format: functional; outline: as §1
[26] = system: [Clostridium] innocuum; assay: Antimicrobial activity against Clostridium […] under anaerobic conditions after 44 hrs by CLSI-M11-47 protocol based agar dilution method; format: functional; outline: as §1
[27] = system: Clostridium hathewayi; assay: Antimicrobial activity against Clostridium hathewayi under anaerobic conditions after 44 hrs by CLSI-M11-47 protocol based agar dilution method; format: functional; settings: Hungatella hathewayi; outline: as §1
[28] = system: Clostridioides difficile; assay: Antimicrobial activity against Clostridium difficile under anaerobic conditions after 44 hrs by CLSI-M11-47 protocol based agar dilution method; format: functional; outline: as §1
[29] = system: Clostridium glycolicum; assay: Antimicrobial activity against Clostridium glycolicum under anaerobic conditions after 44 hrs by CLSI-M11-47 protocol based agar dilution method; format: functional; settings: Terrisporobacter glycolicus; outline: as §1
[30] = system: Clostridium paraputrificum; assay: Antimicrobial activity against Clostridium paraputrificum under anaerobic conditions after 44 hrs by CLSI-M11-47 protocol based agar dilution method; format: functional; outline: as §1
[31] = system: Lacrimispora sphenoides; assay: Antimicrobial activity against Clostridium sphenoides under anaerobic conditions after 44 hrs by CLSI-M11-47 protocol based agar dilution method; format: functional; outline: as §1
[32] = system: Eubacterium limosum; assay: Antimicrobial activity against Eubacterium limosum under anaerobic conditions after 44 hrs by CLSI-M11-47 protocol based agar dilution method; format: functional; outline: as §1

Compound: CCC[C@@H]1C[C@@H](C(=O)N[C@@H]([C@H]2O[C@H](SC)[C@H](O)[C@@H](O)[C@H]2O)[C@H](C)Cl)N(C)C1 [CLINDAMYCIN]
- MIC50 [1]: 4 µg/mL (≈ 9.41 µM)
- MIC90 [1]: > 128 µg/mL
- MIC50 [2]: ≤ 0.03 µg/mL
- MIC90 [2]: > 128 µg/mL
- MIC50 [3]: ≤ 0.03 µg/mL
- MIC90 [3]: 16 µg/mL (≈ 37.6 µM)
- MIC50 [4]: ≤ 0.03 µg/mL
- MIC90 [4]: 128 µg/mL (≈ 301 µM)
- MIC50 [5]: ≤ 0.03 µg/mL
- MIC90 [5]: 128 µg/mL (≈ 301 µM)
- MIC50 [6]: 0.06 µg/mL (≈ 0.141 µM)
- MIC90 [6]: 0.06 µg/mL (≈ 0.141 µM)
- MIC50 [7]: 0.125 µg/mL (≈ 0.294 µM)
- MIC90 [7]: 128 µg/mL (≈ 301 µM)
- MIC50 [8]: 2 µg/mL (≈ 4.71 µM)
- MIC90 [8]: > 128 µg/mL
- MIC50 [9]: 0.125 µg/mL (≈ 0.294 µM)
- MIC90 [9]: 64 µg/mL (≈ 151 µM)
- MIC50 [10]: 0.125 µg/mL (≈ 0.294 µM)
- MIC90 [10]: 64 µg/mL (≈ 151 µM)
- MIC50 [11]: 0.125 µg/mL (≈ 0.294 µM)
- MIC90 [11]: 64 µg/mL (≈ 151 µM)
- MIC50 [12]: 0.125 µg/mL (≈ 0.294 µM)
- MIC90 [12]: 64 µg/mL (≈ 151 µM)
- MIC50 [13]: 0.06 µg/mL (≈ 0.141 µM)
- MIC90 [13]: 128 µg/mL (≈ 301 µM)
- MIC50 [14]: 0.06 µg/mL (≈ 0.141 µM)
- MIC90 [14]: 128 µg/mL (≈ 301 µM)
- MIC50 [15]: 0.06 µg/mL (≈ 0.141 µM)
- MIC90 [15]: 128 µg/mL (≈ 301 µM)
- MIC50 [16]: 0.06 µg/mL (≈ 0.141 µM)
- MIC90 [16]: 128 µg/mL (≈ 301 µM)
- MIC50 [17]: 0.25 µg/mL (≈ 0.588 µM)
- MIC90 [17]: 0.25 µg/mL (≈ 0.588 µM)
- MIC50 [18]: 0.5 µg/mL (≈ 1.18 µM)
- MIC90 [18]: 2 µg/mL (≈ 4.71 µM)
- MIC50 [19]: 0.06 µg/mL (≈ 0.141 µM)
- MIC90 [19]: 2 µg/mL (≈ 4.71 µM)
- MIC50 [20]: 0.06 µg/mL (≈ 0.141 µM)
- MIC90 [20]: 2 µg/mL (≈ 4.71 µM)
- MIC50 [21]: 0.06 µg/mL (≈ 0.141 µM)
- MIC90 [21]: 2 µg/mL (≈ 4.71 µM)
- MIC50 [22]: 0.06 µg/mL (≈ 0.141 µM)
- MIC90 [22]: 2 µg/mL (≈ 4.71 µM)
- MIC50 [23]: 0.06 µg/mL (≈ 0.141 µM)
- MIC90 [23]: 2 µg/mL (≈ 4.71 µM)
- MIC50 [24]: 0.06 µg/mL (≈ 0.141 µM)
- MIC90 [24]: 2 µg/mL (≈ 4.71 µM)
- MIC50 [25]: 4 µg/mL (≈ 9.41 µM)
- MIC90 [25]: 8 µg/mL (≈ 18.8 µM)
- MIC50 [26]: 0.5 µg/mL (≈ 1.18 µM)
- MIC90 [26]: > 128 µg/mL
- MIC50 [27]: 0.5 µg/mL (≈ 1.18 µM)
- MIC90 [27]: 2 µg/mL (≈ 4.71 µM)
- MIC50 [28]: 2 µg/mL (≈ 4.71 µM)
- MIC90 [28]: 128 µg/mL (≈ 301 µM)
- MIC50 [29]: 2 µg/mL (≈ 4.71 µM)
- MIC90 [29]: 128 µg/mL (≈ 301 µM)
- MIC50 [30]: 2 µg/mL (≈ 4.71 µM)
- MIC90 [30]: 128 µg/mL (≈ 301 µM)
- MIC50 [31]: 2 µg/mL (≈ 4.71 µM)
- MIC90 [31]: 128 µg/mL (≈ 301 µM)
- MIC50 [32]: 0.06 µg/mL (≈ 0.141 µM)
- MIC90 [32]: 2 µg/mL (≈ 4.71 µM)
